Activity calls are given as the source filed them. The rule behind the calls is not given here.
Legend:
Liver microsomes = experiment: Metabolic stability in rat liver microsomes at 2 uM measured at 1 hr; type: ADME, Microsome
In short: (§1)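 Liver microsomes (human, or male monkey, dog, rat or mouse) at 0.5 mg/mL final with 2 µM compound, 5 mM MgCl2 and 5 mM PBS. The reaction was started with 1 mM NADPH and run at 37 °C. Verapamil was the positive control; water replaced NADPH in the negative control. Read-out was percent parent remaining at 1 h.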

[1] = Metabolic stability in mouse liver microsomes assessed as compound remaining at 2 uM measured at 1 hr; type: ADME, Microsome; settings: read-out: Stability; in short: as §1
[2] = Metabolic stability in monkey liver microsomes assessed as compound remaining at 2 uM measured at 1 hr; type: ADME, Macaca mulatta, Microsome; settings: rhesus monkey, read-out: Stability; in short: as §1
[3] = Metabolic stability in dog liver microsomes assessed as compound remaining at 2 uM measured at 1 hr; type: ADME, Canis lupus familiaris, Microsome; settings: read-out: Stability; in short: as §1
[4] = Metabolic stability in human liver microsomes assessed as compound remaining at 2 uM measured at 1 hr; type: ADME, Microsome; settings: read-out: Stability; in short: as §1
[5] = Volume of distribution at steady state in CD1 mouse at 10 mg/kg, iv; type: ADME, organism-based; design: dose 10 mg/kg, route intravenous; settings: in vivo, read-out: Vdss
In short: (§2)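 CD1 mice (n = 3 per compound) given 10 mg/kg as a single tail-vein injection in a pH 7.0 solution of 10% ethanol plus PEG400 (some compounds also with 10% DMSO). Blood was sampled at 0, 5, 15 and 30 min and 1, 2, 4, 8 and 24 h. Parameters were derived from the plasma concentration–time profiles.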

Mus musculus [6] = experiment: Oral bioavailability in CD1 mouse at 50 mg/kg; type: ADME, organism-based; settings: in vivo
In short: (§3)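 CD1 mice (n = 3 per compound) were dosed orally at 50 mg/kg as an aqueous emulsion in 30% Labrafil. Blood was drawn at 0, 5, 15 and 30 min and 1, 2, 4, 8 and 24 h. Bioavailability and other parameters were calculated from the plasma profiles and compared against the intravenous arm.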

Mus musculus [7] = experiment: Total unbound AUC (0 to infinity) in CD1 mouse at 50 mg/kg, po; type: ADME, organism-based; design: dose 50 mg/kg, route oral; settings: in vivo
[8] = AUClast in CD1 mouse at 50 mg/kg, po; type: ADME, organism-based; design: time 0 - last, dose 50 mg/kg, route oral; settings: plasma; in short: as §3
Mus musculus [9] = experiment: Total unbound Cmax in CD1 mouse at 50 mg/kg, po; type: ADME, organism-based; design: dose 50 mg/kg, route oral; settings: in vivo
[10] = AUClast in CD1 mouse at 10 mg/kg, iv; type: ADME, organism-based; design: time 0 - last, dose 10 mg/kg, route intravenous; settings: plasma; in short: as §2
Mus musculus [11] = experiment: Total unbound Cmax in CD1 mouse at 10 mg/kg, iv; type: ADME, organism-based; design: dose 10 mg/kg, route intravenous; settings: in vivo
[12] = Tmax in CD1 mouse at 50 mg/kg, po; type: ADME, organism-based; design: dose 50 mg/kg, route oral; settings: in vivo; in short: as §3
[13] = Tmax in CD1 mouse at 10 mg/kg, iv; type: ADME, organism-based; design: dose 10 mg/kg, route intravenous; settings: in vivo; in short: as §2
[14] = Clearance in CD1 mouse at 10 mg/kg, iv; type: ADME, organism-based; design: dose 10 mg/kg, route intravenous; settings: in vivo; in short: as §2
[15] = target: T1, Glucocorticoid receptor (Homo sapiens) (UniProt P04150); experiment: Transactivation of glucocorticoid receptor in HEK293 cells co-transfected with GRE assessed as induction of GRE-dependent gene expression at 100 ug/ml after 6 hrs by luciferase reporter gene assay; type: cell-based
T1 sequence (whole entry): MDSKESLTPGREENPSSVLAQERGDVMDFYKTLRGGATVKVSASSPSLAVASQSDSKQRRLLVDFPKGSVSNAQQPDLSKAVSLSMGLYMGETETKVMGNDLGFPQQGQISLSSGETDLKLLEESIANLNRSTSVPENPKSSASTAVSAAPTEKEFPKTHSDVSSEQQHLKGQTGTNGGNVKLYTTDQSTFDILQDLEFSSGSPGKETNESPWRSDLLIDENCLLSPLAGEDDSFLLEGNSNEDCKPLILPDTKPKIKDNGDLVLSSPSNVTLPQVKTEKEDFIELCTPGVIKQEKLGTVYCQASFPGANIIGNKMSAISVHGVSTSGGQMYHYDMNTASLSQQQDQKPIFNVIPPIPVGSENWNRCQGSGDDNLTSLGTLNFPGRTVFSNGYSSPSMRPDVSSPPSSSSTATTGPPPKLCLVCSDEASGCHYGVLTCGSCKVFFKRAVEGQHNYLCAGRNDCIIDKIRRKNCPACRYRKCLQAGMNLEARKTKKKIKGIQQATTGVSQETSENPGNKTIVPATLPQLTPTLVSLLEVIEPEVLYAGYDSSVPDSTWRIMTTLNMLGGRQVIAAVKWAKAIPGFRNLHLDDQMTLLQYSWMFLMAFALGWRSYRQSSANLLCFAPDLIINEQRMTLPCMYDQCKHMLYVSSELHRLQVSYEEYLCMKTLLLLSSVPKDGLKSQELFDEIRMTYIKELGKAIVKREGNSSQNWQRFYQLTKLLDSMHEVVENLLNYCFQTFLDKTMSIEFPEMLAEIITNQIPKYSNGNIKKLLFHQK
In short: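 HEK-293 cells stably transfected with a GRE-driven luciferase reporter were exposed to drug at 0.01–100 μg/ml for 6 h. Cells were washed with PBS and lysed, and luciferase activity was measured by luminometer.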

[16] = target: T2, Glucocorticoid receptor (Mus musculus) (UniProt P06537); experiment: Induction of glucocorticoid receptor nuclear translocation in mouse C2C12 cells at 1 x 10^-5 to 1.69 x 10^-10 M by chemiluminescence assay relative to control; type: cell-based
T2 sequence (whole entry): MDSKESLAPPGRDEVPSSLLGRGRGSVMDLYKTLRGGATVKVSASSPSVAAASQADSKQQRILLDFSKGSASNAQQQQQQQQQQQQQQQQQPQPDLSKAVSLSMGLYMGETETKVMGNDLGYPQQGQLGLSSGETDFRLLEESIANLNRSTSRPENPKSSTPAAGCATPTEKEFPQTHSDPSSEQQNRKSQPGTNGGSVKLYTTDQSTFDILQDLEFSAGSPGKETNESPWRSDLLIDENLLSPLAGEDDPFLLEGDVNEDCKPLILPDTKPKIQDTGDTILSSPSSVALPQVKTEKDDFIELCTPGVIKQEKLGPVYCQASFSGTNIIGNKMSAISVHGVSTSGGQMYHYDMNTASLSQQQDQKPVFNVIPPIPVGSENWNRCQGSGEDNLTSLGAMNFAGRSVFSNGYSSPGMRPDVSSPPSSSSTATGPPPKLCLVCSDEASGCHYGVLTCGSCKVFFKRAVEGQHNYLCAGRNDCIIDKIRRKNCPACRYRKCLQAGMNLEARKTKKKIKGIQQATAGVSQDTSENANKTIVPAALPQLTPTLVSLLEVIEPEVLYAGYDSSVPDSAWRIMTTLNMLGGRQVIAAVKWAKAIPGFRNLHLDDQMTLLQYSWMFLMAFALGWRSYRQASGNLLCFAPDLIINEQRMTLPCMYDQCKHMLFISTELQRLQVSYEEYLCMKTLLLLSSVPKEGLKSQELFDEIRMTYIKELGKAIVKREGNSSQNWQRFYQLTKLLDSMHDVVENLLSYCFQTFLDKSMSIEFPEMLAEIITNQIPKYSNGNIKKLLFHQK
In short: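 GR nuclear translocation measured by DiscoveRx in PathHunter cells using enzyme-fragment complementation. ProLink-tagged GR recruits a nuclear steroid receptor co-activator peptide fused to the enzyme acceptor, giving a chemiluminescent signal.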

[17] = Inhibition of TNFalpha-induced NFkappaB activation in mouse C2C12 cells incubated for 24 hrs prior to TNFalpha induction measured after 24 hrs by luciferase reporter gene assay; type: cell-based
In short: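 C2C12 myoblasts in growth medium and myotubes in differentiating medium, each stably carrying an NF-κB response element–luciferase reporter. Cells were washed, lysed and luciferase read; TNF-α alone was set as 100%. IC50 was calculated. SD shown.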

[18] = Mean residence time in CD1 mouse at 10 mg/kg, iv; type: ADME, organism-based; design: dose 10 mg/kg, route intravenous; settings: in vivo; in short: as §2
Mus musculus [19] = experiment: Total unbound AUC (0 to infinity) in CD1 mouse at 10 mg/kg, iv; type: ADME, organism-based; design: dose 10 mg/kg, route intravenous; settings: in vivo
[20] = Terminal half life in CD1 mouse at 10 mg/kg, iv; type: ADME, organism-based; design: dose 10 mg/kg, route intravenous; settings: in vivo, read-out: beta t1/2 (converted); in short: as §2
[21] = Terminal half life in CD1 mouse at 50 mg/kg, po; type: ADME, organism-based; design: dose 50 mg/kg, route oral; settings: in vivo, read-out: beta t1/2 (converted); in short: as §3
C2C12 = experiment: Cytotoxicity against mouse C2C12 cells assessed as cell viability at 0.01 to 100 ug/mL after 24 hrs by MTT assay; type: cell-based; settings: c2c12, 24 h
In short: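 MTT viability run on C2C12 cells grown and treated alongside the NF-κB reporter plates, with drug at 0.01–100 µg/ml and DMSO vehicle. Viability is expressed as percent of untreated cells. A one-way repeated-measures ANOVA tested for a concentration effect.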

SMILES	Activity [16] [%]	EC50 [17] [nM]	Activity (C2C12)	further results
C[C@@H]1C[C@H]2[C@@H]3CCC4=CC(=O)C=C[C@]4(C)C3=CC[C@]2(C)[C@H]1C(=O)CO	54.2	56.4	Non-toxic	Stability (Liver microsomes): Unstable; remaining at 1 h, 2 µM [1]: 34%; remaining at 1 h, 2 µM [2]: ≥ 80%; remaining at 1 h, 2 µM [3]: ≥ 80%; remaining at 1 h, 2 µM [4]: ≥ 80%; Vd [5]: 0.874 L/kg; F (Mus musculus [6]): 128%; fAUC (Mus musculus [7]): 22031 ng·h/mL; AUC(0-t) [8]: 22000 ng·h/mL; fCmax (Mus musculus [9]): 10203 ng/mL; AUC(0-t) [10]: 3450 ng·h/mL; fCmax (Mus musculus [11]): 8637 ng/mL; Tmax [12]: 60 min; Tmax [13]: 5 min; clearance [14]: 48.2 mL/min/kg; Activity [15]: inactive; MRT [18]: 17.3 min; fAUC (Mus musculus [19]): 3457 ng·h/mL; half-life [20]: 40 min; half-life [21]: 39.5 min
CCCC[C@@H]1C[C@H]2[C@@H]3CCC4=CC(=O)CC[C@]4(C)C3=CC[C@]2(C)[C@H]1C(=O)CO	8.5	> 10000	Toxic	–
CCCN(CCC)CC(=O)[C@@]1(O)CC[C@H]2[C@@H]3CCC4=CC(=O)CC[C@]4(C)C3=CC[C@@]21C	21.8	–	–	–
C[C@]12CCC(=O)C=C1CC[C@@H]1C2=CC[C@@]2(C)[C@H]1CC[C@]2(O)C(=O)CN1CCCC1	24.7	1850	–	–
CC(=O)OCC(=O)[C@@]1(O)CC[C@H]2[C@@H]3CCC4=CC(=O)CC[C@]4(C)C3=CC[C@@]21C	51.5	–	–	Activity [15]: inactive
C[C@]12CCC(=O)C=C1CC[C@@H]1C2=CC[C@@]2(C)[C@H]1CC[C@]2(O)C(=O)CO	49.2	62.9	–	–
C[C@@H]1C[C@H]2[C@@H]3CCC4=CC(=O)CC[C@]4(C)C3=CC[C@]2(C)[C@H]1C(=O)CN1CCN(C)CC1	14.7	> 10000	Non-toxic	–
CN1CCN(CC(=O)[C@@]2(O)CC[C@H]3[C@@H]4CCC5=CC(=O)CC[C@]5(C)C4=CC[C@@]32C)CC1	23.5	5780	–	–
C[C@]12C=CC(=O)C=C1CC[C@@H]1C2=CC[C@@]2(C)[C@H]1CC[C@]2(O)C(=O)CO	57.6	129	–	–
C[C@@H]1C[C@H]2[C@@H]3CCC4=CC(=O)CC[C@]4(C)C3=CC[C@]2(C)[C@H]1C(=O)CN1CCOCC1	22.7	5240	Non-toxic	–
C[C@]12CCC(=O)C=C1CC[C@@H]1C2=CC[C@@]2(C)[C@H]1CC[C@]2(O)C(=O)CN1CCOCC1	28.7	1740	–	–
CC(=O)OCC(=O)[C@H]1[C@H](C)C[C@H]2[C@@H]3CCC4=CC(=O)C=C[C@]4(C)C3=CC[C@@]21C	48.8	54.1	Non-toxic	Activity [15]: inactive
CCCN(CCC)CC(=O)[C@H]1[C@H](C)C[C@H]2[C@@H]3CCC4=CC(=O)CC[C@]4(C)C3=CC[C@@]21C	37.7	723	Non-toxic	–
CCCC[C@@H]1C[C@H]2[C@@H]3CCC4=CC(=O)C=C[C@]4(C)C3=CC[C@]2(C)[C@H]1C(=O)CO	6.9	> 10000	Toxic	–
C[C@]12C=CC(=O)C=C1CC[C@@H]1C2=CC[C@]2(C)C(C(=O)CO)=CC[C@@H]12	16.7	495	–	–
C[C@@H]1C[C@H]2[C@@H]3CCC4=CC(=O)CC[C@]4(C)C3=CC[C@]2(C)[C@H]1C(=O)CN1CCCC1	19.9	–	Non-toxic	–
C[C@H]1C[C@H]2[C@@H]3CCC4=CC(=O)C=C[C@]4(C)C3=CC[C@]2(C)[C@@]1(O)C(=O)CO	44.5	–	Non-toxic	–
CC(=O)OCC(=O)C1=CC[C@H]2[C@@H]3CCC4=CC(=O)C=C[C@]4(C)C3=CC[C@]12C	15.3	–	–	–
CC[C@@H]1C[C@H]2[C@@H]3CCC4=CC(=O)C=C[C@]4(C)C3=CC[C@]2(C)[C@H]1C(=O)CO	27	89.5	Toxic	–

Source: ChEMBL document CHEMBL2346557 (Bioorg Med Chem, 2013)
